According to ChEMBL document CHEMBL3244427, “Nonsteroidal antiinflammatory agents. 2. Derivatives/analogues of dibenz[b,e]oxepin-3-acetic acid” (J Med Chem, 1978):

Key:
Rattus norvegicus = assay: Antiinflammatory activity in po dosed Donryu rat assessed as inhibition of carrageenan-induced paw edema; format: functional; details: read-out: ID50 (the source's name)
Summary of the method: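 Male Donryu rats weighing 130–160 g. Carrageenan was used to induce paw edema. ID50 was read from a regression line fitted by least squares, with 95% fiducial limits calculated by Filler's equation.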

[1] = Therapeutic index, ratio of LD50 for po dosed Donryu rat assessed as mortality to ID50 for antiinflammatory activity in po dosed Donryu rat assessed as inhibition of carrageenan-induced paw edema; format: organism-based; details: in vivo, read-out: TI
[2] = Ulcerogenicity in po dosed Donryu rat assessed as gastric lesion; format: toxicity, organism-based, Stomach; details: in vivo, read-out: UD50 (the source's name)
Summary of the method: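 Male Donryu rats weighing 130–160 g. Gastric lesions were induced and then examined.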

[3] = Therapeutic index, ratio of UD50 for ulcerogenicity in po dosed Donryu rat assessed as gastric lesion to ID50 for antiinflammatory activity in po dosed Donryu rat assessed as inhibition of carrageenan-induced paw edema; format: organism-based, Stomach; details: in vivo, read-out: TI
[4] = Toxicity in po dosed Donryu rat assessed as mortality; format: organism-based; details: in vivo
Summary of the method: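 Acute toxicity was tested in male Donryu rats weighing 130–160 g, with mortality as the end point.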

SMILES	ED50 (Rattus norvegicus)	also measured
CC(CO)c1ccc2c(c1)OCc1ccccc1C2=O (stereo unspecified)	6 µmol/kg	
O=C1c2ccccc2COc2cc(Cc3nnn[nH]3)ccc21	> 61.6 µmol/kg	
CC(=O)CCc1ccc2c(c1)OCc1ccccc1C2=O	96.7 µmol/kg	
CC(C(=O)O)c1ccc2c(c1)OCc1ccccc1C2=O (stereo unspecified)	2.7 µmol/kg	
O=C(O)Cc1ccc2c(c1)Cc1ccccc1CO2	99.1 µmol/kg	
CC1(C)OCC(COC(=O)Cc2ccc3c(c2)OCc2ccccc2C3=O)O1 (stereo unspecified)	100 µmol/kg	selectivity ratio [1]: 2.4; TD50 [2]: 559 µmol/kg; selectivity ratio [3]: 5.6; LD50 [4]: 241 µmol/kg
O=C(O)Cc1ccc2c(c1)C(=O)c1sccc1CO2	75.1 µmol/kg	
CCN(CC)CCOC(=O)Cc1ccc2c(c1)C(=O)c1ccccc1CO2	133 µmol/kg	
CC(C(=O)O)c1ccc2c(c1)OCc1ccsc1C2=O (stereo unspecified)	43.7 µmol/kg	
O=C(O)c1ccc2c(c1)OCc1ccccc1C2=O	> 70.8 µmol/kg	
O=C(O)Cc1ccc2c(c1)SCc1ccsc1C2=O	> 62 µmol/kg	
O=C(Cc1ccc2c(c1)OCc1ccccc1C2=O)Oc1ccc(C(=O)O)cc1	91.6 µmol/kg	
O=C1c2ccccc2COc2ccc(Cc3nnn[nH]3)cc21	> 61.6 µmol/kg	
O=C(O)Cc1ccc2c(c1)C(O)c1ccccc1CO2 (stereo unspecified)	> 66.6 µmol/kg	
O=C(O)Cc1ccc2c(c1)C(=O)c1ccccc1CO2 [ISOXEPAC]	50 µmol/kg	
O=C(O)Cc1ccc2c(c1)Cc1ccc(Cl)cc1CO2	> 62.3 µmol/kg	
O=C(Cc1ccc2c(c1)OCc1ccccc1C2=O)OCC(O)CO (stereo unspecified)	31 µmol/kg	selectivity ratio [1]: 9; TD50 [2]: 252 µmol/kg; selectivity ratio [3]: 8.1; LD50 [4]: 278 µmol/kg

SMILES	ED50 (Rattus norvegicus)	also measured
O=C1c2ccccc2COc2ccc(-c3nnn[nH]3)cc21	> 64.7 µmol/kg	
O=C(O)Cc1ccc2c(c1)OCc1ccccc1C2O (stereo unspecified)	> 66.6 µmol/kg	
O=C(O)Cc1ccc2c(c1)SCc1sccc1C2=O	40 µmol/kg	
COc1ccc(C(=O)/C=C/c2ccc3c(c2)C(=O)c2ccccc2CO3)cc1	> 122 µmol/kg	
O=C(O)Cc1ccc2c(c1)COc1ccccc1C2=O	131 µmol/kg	
O=C(O)Cc1ccc2c(c1)OCc1ccccc1C2	35 µmol/kg	
O=C(O)Cc1ccc2c(c1)OCc1ccsc1C2=O	61.3 µmol/kg	
O=C(O)Cc1ccc2c(c1)OCc1ccccc1C2=O [OXEPINAC]	12.9 µmol/kg	selectivity ratio [1]: 29.7; TD50 [2]: 279 µmol/kg; selectivity ratio [3]: 21.6; LD50 [4]: 383 µmol/kg
NC(=O)Cc1ccc2c(c1)C(=O)c1ccccc1CO2	> 67.4 µmol/kg	
CCOC(=O)CNC(=O)Cc1ccc2c(c1)OCc1ccccc1C2=O	> 50.9 µmol/kg	
O=C(O)c1ccc2c(c1)C(=O)c1ccccc1CO2	> 70.8 µmol/kg	
O=C1c2ccccc2COc2cc(-c3nnn[nH]3)ccc21	> 64.7 µmol/kg	
CC(CO)c1ccc2c(c1)C(=O)c1ccccc1CO2 (stereo unspecified)	28.3 µmol/kg	
CC(C(=O)O)c1ccc2c(c1)OCc1ccccc1C2 (stereo unspecified)	12.7 µmol/kg	
CC(=O)/C=C/c1ccc2c(c1)C(=O)c1ccccc1CO2	> 162 µmol/kg	
O=C(O)Cc1ccc2c(c1)C(=O)c1sccc1CS2	> 62 µmol/kg	
CC(=O)/C=C/c1ccc2c(c1)OCc1ccccc1C2=O	> 162 µmol/kg	
